Measured values as given in ChEMBL document CHEMBL3297678, “New insights into the biological properties of Crocus sativus L.: chemical modifications, human monoamine oxidases inhibition and molecular modeling studies” (Eur J Med Chem, 2014).

Columns and labels:
[1] = biological target: T1, Amine oxidase [flavin-containing] A (Homo sapiens, UniProt P21397); test: Inhibition of recombinant human MAO-A expressed in insect cells assessed as inhibition of oxidation of kynuramine to 4-hydroxyquinoline after 20 mins by fluorescence spectrophotometry
T1 sequence (P21397 whole entry): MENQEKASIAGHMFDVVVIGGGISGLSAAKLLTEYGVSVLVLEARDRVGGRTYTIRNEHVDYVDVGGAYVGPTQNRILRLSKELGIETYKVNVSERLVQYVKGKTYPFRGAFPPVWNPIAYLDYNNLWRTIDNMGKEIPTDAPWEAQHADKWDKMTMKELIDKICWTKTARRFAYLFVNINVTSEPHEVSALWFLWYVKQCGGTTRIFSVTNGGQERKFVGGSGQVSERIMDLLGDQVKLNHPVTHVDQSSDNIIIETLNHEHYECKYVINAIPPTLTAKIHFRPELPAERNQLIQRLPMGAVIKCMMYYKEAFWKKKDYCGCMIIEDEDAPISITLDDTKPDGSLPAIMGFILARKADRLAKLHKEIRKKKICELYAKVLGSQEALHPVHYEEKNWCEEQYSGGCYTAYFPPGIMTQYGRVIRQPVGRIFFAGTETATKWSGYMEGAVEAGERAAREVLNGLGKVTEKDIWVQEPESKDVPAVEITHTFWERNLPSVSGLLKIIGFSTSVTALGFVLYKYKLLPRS
How it was run: (§1)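 Enzyme source was insect-cell microsomes carrying recombinant hMAO-A or hMAO-B. Kynuramine substrate was oxidized to 4-hydroxyquinoline in 100 mM potassium phosphate, pH 7.4, made isotonic with 20.2 mM KCl, with 4% DMSO and varied inhibitor concentrations. Product was read by fluorescence (ex 310/em 400 nm) against a linear calibration curve. Controls excluded inhibitor fluorescence or quenching. IC50 came from a one-site competition fit of initial rate versus log[inhibitor]; mean ± SD of triplicates.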

[2] = biological target: T2, Amine oxidase [flavin-containing] B (Homo sapiens, UniProt P27338); test: Inhibition of recombinant human MAO-B expressed in insect cells assessed as inhibition of oxidation of kynuramine to 4-hydroxyquinoline after 20 mins by fluorescence spectrophotometry; how it was run: as §1
T2 sequence (P27338 whole entry): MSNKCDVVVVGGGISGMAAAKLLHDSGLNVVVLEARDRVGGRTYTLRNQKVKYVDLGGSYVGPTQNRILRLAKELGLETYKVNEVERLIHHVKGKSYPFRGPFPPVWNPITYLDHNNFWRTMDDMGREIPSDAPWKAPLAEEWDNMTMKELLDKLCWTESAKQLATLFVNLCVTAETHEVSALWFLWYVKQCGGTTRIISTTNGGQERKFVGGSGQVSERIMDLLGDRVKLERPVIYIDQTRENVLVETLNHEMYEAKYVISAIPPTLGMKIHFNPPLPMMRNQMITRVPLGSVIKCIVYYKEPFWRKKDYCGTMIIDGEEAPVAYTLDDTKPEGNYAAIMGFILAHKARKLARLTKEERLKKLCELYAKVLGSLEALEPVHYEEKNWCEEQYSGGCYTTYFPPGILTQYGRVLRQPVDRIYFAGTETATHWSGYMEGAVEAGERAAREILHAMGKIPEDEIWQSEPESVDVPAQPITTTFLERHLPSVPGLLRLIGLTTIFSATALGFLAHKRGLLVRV

Homo sapiens = species on record: Homo sapiens; test: Selectivity ratio of IC50 for recombinant human MAO-B expressed in insect cells to IC50 for recombinant human MAO-A expressed in insect cells

Compound | IC50 ([1]; read-out: IC50) | IC50 ([2]; read-out: IC50) | Ratio IC50 (Homo sapiens) | IC50 [1] | IC50 [2]
CC1=C(/C=N/N(C)C(N)=S)C(C)(C)CC=C1 | 93.2 µM | 117 µM |  |  | 
CC1=C(/C=N/NC(N)=O)C(C)(C)CC=C1 | 164 µM | 111 µM |  |  | 
CC(/C=C/C=C(\C)C(=O)O[C@@H]1O[C@H](CO[C@@H]2O[C@H](CO)[C@@H](O)[C@H](O)[C@H]2O)[C@@H](O)[C@H](O)[C@H]1O)=C\C=C\C=C(C)\C=C\C=C(/C)C(=O)O[C@@H]1O[C@H](CO[C@@H]2O[C@H](CO)[C@@H](O)[C@H](O)[C@H]2O)[C@@H](O)[C@H](O)[C@H]1O [CROCIN] | 170 µM | 128 µM |  |  | 
CC1=C(/C=N/N=C2\SCC(=O)N2Cc2ccccc2)C(C)(C)CC=C1 | 86.6 µM | 215 µM |  |  | 
CC1=C(/C=N/NC(N)=S)C(C)(C)CC=C1 | 56.8 µM | 74.5 µM |  |  | 
CC1=C(/C=N/NC(=S)Nc2ccccc2)C(C)(C)CC=C1 | 19.5 µM | 224 µM | 11 |  | 
CC1=C(/C=N/Nc2nc(-c3cccc([N+](=O)[O-])c3)cs2)C(C)(C)CC=C1 | 9.93 µM | 0.1 µM |  |  | 
CC1=C(/C=N/N=C2/NC(=O)CS2)C(C)(C)CC=C1 | 132 µM | 168 µM |  |  | 
CC1=C(C=O)C(C)(C)CC=C1 |  |  |  | Not Active | Not Active
